Results reported in ChEMBL document CHEMBL1156262, “Substituted benzothiophene or benzofuran derivatives as a novel class of bone morphogenetic protein-2 up-regulators: synthesis, structure-activity relationships, and preventive bone loss efficacies in senescence accelerated mice (SAMP6) and ovariectomized rats” (J Med Chem, 2010).
Calls of active or inactive are those of the source. The calls are words filed in the database; no cut-off is given here.

Experiments:
[1] = tested on: Rattus norvegicus; assay: Toxicity in rat assessed as pathological changes in spleen at 150 mg/kg/day, po after 3 months by histomorphology; format: organism-based; design: route oral; settings: in vivo
Method in brief: (§1)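 Rats, n = 7, given oral doses of 150 mg/kg/day for 3 months. Heart, liver, spleen, lung and kidney examined histologically for pathological change.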

[2] = tested on: Mus musculus; assay: Toxicity in SAMP6 mouse assessed as pathological changes in kidney at 30 mg/kg/day, po after 3 months by histomorphology; format: organism-based; design: route oral; settings: in vivo
Method in brief: (§2)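 SAMP6 mice, n = 5 per group, dosed orally at 30 mg/kg/day in 0.5% methylcellulose for 3 months. Heart, liver, spleen, lung and kidney harvested, weighed and examined histologically. Organ/body weight indexes, body weight, and 24 h water and food intake (g/g body weight) compared with vehicle controls.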

[3] = tested on: Mus musculus; assay: Induction of bone formation in SAMP6 mouse right femora assessed as trabecular bone volume percentage at 30 mg/kg/day, po measured after 3 months by bone histomorphometry; format: functional, Trabecula
Method in brief: (§3)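 SAMP6 mice, 5 months old, n = 5 per group (3 male, 2 female), randomized by initial BMD. Given compound in 0.5% methylcellulose by gavage daily for 3 months. Proximal third of the right femur fixed in 4% paraformaldehyde, cut as undecalcified sections, and scored by image analysis for histomorphometry.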

[4] = tested on: Mus musculus; assay: Induction of bone formation in SAMP6 mouse right femora assessed as trabecular formation surface percentage at 30 mg/kg/day, po measured after 3 months by bone histomorphometry; format: functional, Trabecula; method in brief: as §3
[5] = tested on: Mus musculus; assay: Induction of BMP2 expression in SAMP6 mouse osteoblast at 10 mg/kg/day, po after 3 months by immunohistochemical analysis; format: functional, organism-based
Method in brief: (§4)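 SAMP6 mice, 5 months old, male and female, n = 5 per group (3 male, 2 female). Dosed by gavage with compound suspended in 0.5% methylcellulose daily for 3 months; the vehicle group received methylcellulose only. Proximal third of the left femur fixed in 4% neutral paraformaldehyde for 24 h, decalcified in 10% EDTA at 4 °C for 4 weeks, then frozen-sectioned at 5 μm. Stained with rabbit polyclonal anti-BMP-2 and an alkaline phosphatase secondary. BMP-2-positive area was taken as a percentage of bone tissue area, averaged over five fields below the epiphyseal plate.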

[6] = tested on: Rattus norvegicus; assay: Toxicity in rat assessed as pathological increase in body weight at 150 mg/kg/day, po after 3 months; format: organism-based; design: route oral; settings: in vivo
Method in brief: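 Female rats (n = 7) were dosed orally once daily at 150 (mg/kg)/day for 3 months. Body weight, behaviour and fur were observed throughout. At the end, hearts, livers, spleens, lungs and kidneys were sectioned for histological examination of pathological changes.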

[7] = tested on: Mus musculus; assay: Induction of bone mineral density in SAMP6 mouse assessed as left hind leg BMD at 30 mg/kg/day, po measured after 3 months; format: functional
Method in brief: (§5)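 SAMP6 mice, 5 months old, n = 5 per group, given compound in 0.5% methylcellulose by gavage daily. Dual-energy X-ray absorptiometry under pentobarbital anaesthesia (50 mg/kg ip), animals prone, at 0, 4, 8 and 12 weeks of treatment. Regions of interest were whole body, spine and left hind leg.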

[8] = tested on: Rattus norvegicus; assay: Induction of bone formation in ovariectomized rat assessed as decrease in trabecular resorption surface percentage at 7.5 mg/kg/day, po after 3 months; format: functional, organism-based; settings: Trabecula
Method in brief: (§6)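 Female rats (205–235 g) randomized by body weight, n = 7 per group: sham, ovariectomized with vehicle, ovariectomized with raloxifene 5 mg/kg/day, and ovariectomized with compound at 7.5, 15 or 30 mg/kg/day. All dosing oral for 3 months. Undecalcified proximal tibia sections analysed by histomorphometry, with comparisons against the sham and ovariectomized groups.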

[9] = tested on: Rattus norvegicus; assay: Toxicity in rat assessed as pathological changes in heart at 150 mg/kg/day, po after 3 months by histomorphology; format: organism-based; design: route oral; settings: in vivo; method in brief: as §1
[10] = tested on: Mus musculus; assay: Toxicity in SAMP6 mouse assessed as change in 24 hrs food consumption at 30 mg/kg/day, po after 3 months; format: organism-based; design: route oral; settings: in vivo; method in brief: as §2
[11] = tested on: Rattus norvegicus; assay: Induction of bone formation in ovariectomized rat assessed as increase in trabecular bone volume percentage at 15 mg/kg/day, po after 3 months; format: functional, organism-based; settings: Trabecula; method in brief: as §6
[12] = tested on: Mus musculus; assay: Toxicity in SAMP6 mouse assessed as pathological changes in liver at 30 mg/kg/day, po after 3 months by histomorphology; format: organism-based; design: route oral; settings: in vivo; method in brief: as §2
[13] = tested on: Mus musculus; assay: Induction of bone formation in SAMP6 mouse right femora assessed as trabecular resorption surface percentage at 30 mg/kg/day, po measured after 3 months by bone histomorphometry; format: functional, Trabecula; method in brief: as §3
[14] = tested on: Rattus norvegicus; assay: Induction of bone formation in ovariectomized rat assessed as decrease in trabecular resorption surface percentage at 30 mg/kg/day, po after 3 months; format: functional, organism-based; settings: Trabecula; method in brief: as §6
[15] = tested on: Mus musculus; assay: Induction of bone mineral density in SAMP6 mouse assessed as whole body BMD at 30 mg/kg/day, po measured after 3 months; format: functional; method in brief: as §5
[16] = tested on: Rattus norvegicus; assay: Prevention of bone loss in ovariectomized rat assessed as increase in number, thickness, area and connectivity of trabecula at 15 mg/kg/day, po after 3 months by histomorphometry Leica Qwin image analysis; format: functional, organism-based; method in brief: as §6
[17] = tested on: Rattus norvegicus; assay: Prevention of bone loss in po dosed ovariectomized rat assessed as increase in number, thickness, area and connectivity of trabecula after 3 months by histomorphometry Leica Qwin image analysis; format: functional, organism-based; method in brief: as §6
[18] = Toxicity in ip dosed Kunming mouse assessed as mortality treated for 3 days measured after 17 days; format: organism-based; settings: in vivo
[19] = tested on: Rattus norvegicus; assay: Toxicity in rat assessed as pathological changes in liver at 150 mg/kg/day, po after 3 months by histomorphology; format: organism-based; design: route oral; settings: in vivo; method in brief: as §1
[20] = tested on: Mus musculus; assay: Induction of bone formation in SAMP6 mouse right femora assessed as average osteoid width at 30 mg/kg/day, po measured after 3 months by bone histomorphometry; format: functional; method in brief: as §3
[21] = tested on: Rattus norvegicus; assay: Toxicity in rat assessed as pathological changes in lung at 150 mg/kg/day, po after 3 months by histomorphology; format: organism-based; design: route oral; settings: in vivo; method in brief: as §1
[22] = tested on: Mus musculus; assay: Toxicity in SAMP6 mouse assessed as pathological changes in spleen at 30 mg/kg/day, po after 3 months by histomorphology; format: organism-based; design: route oral; settings: in vivo; method in brief: as §2
[23] = tested on: Mus musculus; assay: Toxicity in SAMP6 mouse assessed as increase in body weight at 30 mg/kg/day, po after 3 months; format: organism-based; design: route oral; settings: in vivo; method in brief: as §2
[24] = Induction of BMP2 expression in mouse calcarial MC3T3-E1 cells stably transfected with mouse BMP2 promotor-luciferase assessed as upregulation rate at 4 uM; format: functional, cell-based
Method in brief: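 Reporter assay in murine calvarial MC3T3-E1 cells stably carrying the mouse BMP-2 promoter fused to firefly luciferase (pGL4BMP-2). Cells grown in DMEM with 10% heat-inactivated FBS at 37 °C and 5% CO2. Test compounds at 4.0 μM; lovastatin at 0.4 μM as positive control; 0.1% DMSO as negative control. Up-regulation rate = (RLU of test − RLU of negative control)/RLU of negative control × 100.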

[25] = tested on: Mus musculus; assay: Toxicity in SAMP6 mouse assessed as change in 24 hrs water consumption at 30 mg/kg/day, po after 3 months; format: organism-based; design: route oral; settings: in vivo; method in brief: as §2
[26] = tested on: Mus musculus; assay: Toxicity in SAMP6 mouse assessed as pathological changes in lung at 30 mg/kg/day, po after 3 months by histomorphology; format: organism-based; design: route oral; settings: in vivo; method in brief: as §2
[27] = tested on: Mus musculus; assay: Induction of BMP2 expression in SAMP6 mouse cartilage cells at 30 mg/kg/day, po after 3 months by immunohistochemical analysis; format: functional, organism-based; method in brief: as §4
[28] = tested on: Mus musculus; assay: Toxicity in SAMP6 mouse assessed as pathological changes in heart at 30 mg/kg/day, po after 3 months by histomorphology; format: organism-based; design: route oral; settings: in vivo; method in brief: as §2
[29] = tested on: Mus musculus; assay: Induction of bone mineral density in SAMP6 mouse assessed as spine BMD at 30 mg/kg/day, po measured after 3 months; format: functional; method in brief: as §5

With `CC(=O)c1cc2ccccc2s1` the Activity [1] was “Non-toxic”, the Activity [2] was “Non-toxic” and the Activity [3] was 4.95%. The Activity [4] was 5.89%, the Activity [5] was “Active” and the Activity [6] was “Non-toxic”. For the same compound, the Activity [7] was 0.05 g/cm2, the Activity [8] was “Active” and the Activity [9] was “Non-toxic”. The Activity [10] was “Non-toxic”, the Activity [11] was “Active” and the Activity [12] was “Non-toxic”. For the same compound, the Activity [13] was 7.09%, the Activity [14] was “Active” and the Activity [15] was 0.068 g/cm2. For the same compound, the Activity [16] was “Active”, the Activity [17] was “Dose-dependent effect” and the LD50 at 408 h [18] was greater than 1580 mg/kg. The Activity [19] was “Non-toxic”, the Activity [20] was 5.55 µm and the Activity [21] was “Non-toxic”. For the same compound, the Activity [22] was “Non-toxic”, the Activity [23] was “Non-toxic” and the Activity [24] was 35.6%. For the same compound, the Activity [25] was “Non-toxic”, the Activity [26] was “Non-toxic” and the Activity [27] was “inactive”. The Activity [28] was “Non-toxic” and the Activity [29] was 0.086 g/cm2.
